From ChEMBL document CHEMBL1139095, “Butyl 2-(4-[1.1'-biphenyl]-4-yl-1H-imidazol-2-yl)ethylcarbamate, a potent sodium channel blocker for the treatment of neuropathic pain” (Bioorg Med Chem Lett, 2007) come the findings set out here.

Calls of active or inactive are those of the source.

Assay [1] in a line: Displacement of [3H]BTX from sodium channel in rat cerebral cortex synaptosomal membrane. It counts as tissue-based.
Another assay concerns SH-SY5Y. Description: Cytoprotection against vetratridine-induced cytotoxicity in human SH-SY5Y cells. In kind it is functional, cell-based. In a few lines:
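SH-SY5Y neuroblastoma cells were seeded 24 h ahead and pre-incubated 20 min with compound. They were then exposed 3 h to veratridine plus 1 mM ouabain, and the medium was swapped for 10% alamar blue for 18–24 h. Absorbance was read at 570/620. Percent cell injury was calculated from blank-corrected OD. IC50 (concentration halving injury) was extrapolated from dose–response graphs; triplicate means, two experiments.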

Assay [2] concerns Rattus norvegicus. Description: Antihyperalgesic effect in carrageenan-induced rat hyperalgesia model at 30 mg/kg, ip. In kind it is functional, organism-based. Also on record: dose 30 mg/kg. In a few lines: (§1)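 Compound or vehicle was given ip 30 min before paw withdrawal threshold was measured to mechanical stimulus (Randall–Selitto). Carrageenan model: inflamed versus contralateral paw. CCI model: injured versus non-injured paw. Groups of n = 4–6 were compared with vehicle by two-sided Student/Dunnett test; mean ± SEM.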

Assay [3] deals with Rattus norvegicus. Description: Protective activity against chronic constriction injury-induced rat neuropathic pain model at 30 mg/kg, ip. In kind it is functional, organism-based. More on the design: dose 30 mg/kg. In a few lines:
as §1

Assay [4] concerns Rattus norvegicus. The assay can be described thus: Antihyperalgesic effect in carrageenan-induced rat hyperalgesia model at 10 mg/kg, ip. More on the design: dose 10 mg/kg. It counts as functional, organism-based. The gist of the method: as §1

What is called IC50 is the concentration that inhibits the measured activity by half. Higher therefore signals lower potency. For the molecule `CCOC(=O)NCCc1nc(-c2ccc(-c3ccccc3)cc2)c[nH]1`, the IC50 in assay [1] was 71 nM.
With `CCCCCCOC(=O)NCCc1nc(-c2ccc(-c3ccccc3)cc2)c[nH]1`, the concentration for half-maximal inhibition (IC50) was found to be 670 nM in the assay with SH-SY5Y and 15 nM in assay [1].
Turning to `CCCCOC(=O)NCCc1nc(-c2ccc(C3CCCCC3)cc2)c[nH]1`, in assay [1], the IC50 was determined as 7 nM. That is a single-digit nanomolar value.
The same measure, in the same setting: under `CCCCOC(=O)NCCc1nc(-c2ccc(C(F)(F)F)cc2)c[nH]1` stands 453 nM; under `CCCOC(=O)NCCc1nc(-c2ccc(-c3ccccc3)cc2)c[nH]1`, 86 nM.
Regarding `O=C(NCCc1nc(-c2ccc(-c3ccccc3)cc2)c[nH]1)OC1CCCCC1`, the IC50 with SH-SY5Y came out at 650 nM; in assay [1], 26 nM.
The like results for `CCCCOC(=O)NCCc1nc(-c2ccc(CCC)cc2)c[nH]1` were, in that order, 3990 nM and 62 nM.
In turn, `CC(C)(C)COC(=O)NCCc1nc(-c2ccc(-c3ccccc3)cc2)c[nH]1` came in with an IC50 in assay [1] of 372 nM. This counts as sub-micromolar.
Still for that read-out and setting: under `CC(C)(C)OC(=O)NCc1nc(-c2ccc(-c3ccccc3)cc2)c[nH]1` stands 144 nM; under `CCCCOC(=O)NCCc1nc(-c2ccc(F)cc2)c[nH]1`, 1000 nM.
For `CCCCOC(=O)NCCc1nc(-c2ccc(CC(C)C)cc2)c[nH]1`, the IC50 in the assay on SH-SY5Y was 750 nM; in assay [1], 41 nM.
In assay [1], `COC(=O)NCCc1nc(-c2ccc(-c3ccccc3)cc2)c[nH]1` displayed an IC50 of 282 nM. This counts as sub-micromolar.
For `CC(C)(C)OC(=O)NCCc1nc(-c2ccc(-c3ccccc3)cc2)c[nH]1`, the IC50 in assay [1] stood at 64 nM.
With `CCCCOC(=O)NCCc1nc(-c2ccc(-c3ccccc3)cc2)c[nH]1`, the result with Rattus norvegicus [2], in the assay on Rattus norvegicus [3] and in the assay with Rattus norvegicus [4] was Active. The IC50 in the assay with SH-SY5Y turned out to be 230 nM; in assay [1], 32 nM.
`CC(C)(C)OC(=O)NCCCc1nc(-c2ccc(-c3ccccc3)cc2)c[nH]1` gave an IC50 in assay [1] of 184 nM. That is a sub-micromolar value.
As for `CCCCOC(=O)NCCc1nc(-c2ccc(Br)cc2)c[nH]1`, the IC50 was 900 nM in the assay with SH-SY5Y and 210 nM in assay [1].
The matching figures for `O=C(NCCc1nc(-c2ccc(-c3ccccc3)cc2)c[nH]1)OCC1CCCCC1`: 700 nM and 21 nM.
With `CCCCOC(=O)NCCc1nc(-c2ccc(N3CCCC3)cc2)c[nH]1`, the IC50 with SH-SY5Y stood at 1120 nM; in assay [1], 14 nM.
Regarding `CC(C)COC(=O)NCCc1nc(-c2ccc(-c3ccccc3)cc2)c[nH]1`, the IC50 worked out at 610 nM in the assay with SH-SY5Y and 26 nM in assay [1].
As to `CCCCOC(=O)NCCc1nc(-c2ccc(CC)cc2)c[nH]1`, the IC50 came out at 3220 nM in the assay on SH-SY5Y and 96 nM in assay [1].
As to `O=C(NCCc1nc(-c2ccc(-c3ccccc3)cc2)c[nH]1)OC1CCCC1`, the IC50 with SH-SY5Y was determined as 870 nM; in assay [1], 52 nM.
